From PubChem BioAssay
Sampled rows, rich in hits. Any-hit rate of the full collection: about 4%.
SIRT5 block = inhibitors of human sirtuin-5 desuccinylase; AID 652115; inhibition, % at 15 µM; 330,000 compounds, 1.1% hits; Q9NXA8; Purified SirT5, succinyl-peptide AMC, trypsin-coupled fluorescence; in the data active = inhibition above about 15%
Target sequence (Q9NXA8 whole entry, looked up): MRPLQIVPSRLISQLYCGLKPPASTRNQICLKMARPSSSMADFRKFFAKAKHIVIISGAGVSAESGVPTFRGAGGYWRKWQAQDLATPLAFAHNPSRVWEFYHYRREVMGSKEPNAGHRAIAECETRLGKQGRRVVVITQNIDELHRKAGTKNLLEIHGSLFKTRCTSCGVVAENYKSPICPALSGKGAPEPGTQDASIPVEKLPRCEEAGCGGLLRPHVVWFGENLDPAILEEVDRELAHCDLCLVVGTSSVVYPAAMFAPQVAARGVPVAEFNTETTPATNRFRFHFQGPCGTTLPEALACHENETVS
E-sel inducer = E-selectin induction on HUVECs; P16581; activation, % at 7.58 µM; HUVEC E-selectin immunofluorescence imaging; normalized: neutral wells 0, TNF-alpha wells 100; 260,000 compounds, 0.37% hits;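 active = mean E-selectin-positive cell signal at least 10% of the positive control, reached in at least 60% of replicates, without over 20% cell loss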
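Test system – human umbilical vein endothelial cells (HUVEC), E-selectin induction · Input – 3,000 HUVEC seeded per well · Buffer or medium – EGM-2, gelatin · Compound dosing – single-point compound dose · Detection – immunofluorescence imaging · Measure – percent E-selectin-positive cells · Controls – TNF-alpha high, DMSO low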
Statin myotox sup = protects C2C12 myotubes from simvastatin toxicity | ATP luminescence, 48 h; scaled: DMSO 0, geranylgeraniol control 100 | rescue of ATP level, % at 7.49 µM | 330,000 compounds, 0.78% hits | AID 602340;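 active = mean ATP rescue above about 67%, or every replicate alone reaching that limit, limit read from the data, passing the limit was not always enough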;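 note: myotubes were challenged with 10 µM simvastatin during compound exposure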
rRNA inh HTS = inhibits bacterial ribosomal RNA function over humanized ribosomes. 350,000 compounds, 1.6% hits. GFP signal change (wild-type ribosome), % (concentration not given with the values). E. coli WT GFP vs humanized-ribosome RFP mutants, fluorescence, 24 h; hits give low values; DMSO median 0, no signal -100;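 active = significant combined selectivity score with lowered wild-type GFP, culture density cut under 30%, mutant RFP and density less affected; inactive = any of these conditions unmet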
FGF22 binding = FGF22 (human) thermal shift binding; activity (Tm shift, normalised), % at 9.99 µM; recombinant FGF22 thermal shift, SYPRO orange fluorescence; percent of sucrose octasulfate shift, DMSO zero; Q9HCT0; 340,000 compounds, 1.5% hits; AID 651658;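 active = mean Tm shift, scaled 0 neutral to 100 positive control, at about 1.3% or above, every replicate too, limit read from the data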
Target sequence (Q9HCT0 whole entry, looked up): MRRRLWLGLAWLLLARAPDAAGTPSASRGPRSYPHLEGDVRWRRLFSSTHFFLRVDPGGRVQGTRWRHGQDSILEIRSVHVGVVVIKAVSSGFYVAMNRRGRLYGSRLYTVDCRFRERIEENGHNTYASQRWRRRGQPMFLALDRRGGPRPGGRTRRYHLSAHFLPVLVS
FN deposition inh = fibronectin deposition inhibition | AH1F fibroblasts, Alexa488-fibronectin deposition fluorescence, overnight | inhibition, % at 12.6 µM | 350,000 compounds, 0.086% hits | AID 743247;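 active = mean inhibition across replicates of 30% or more, regardless of how many single replicates reach that level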;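 note: positive control wells lacked labelled fibronectin entirely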
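Material: AH1F fibroblast monolayer depositing Alexa488-labelled fibronectin into matrix | Input: 10000 AH1F cells/well | Medium: DMEM plus 2% serum, read in PBS | Reagent: Alexa488-fibronectin, 24 nM final in well | Compound dosing: One dose per compound, pinned | Schedule: 1 h adhesion, overnight exposure | Measured by: Fluorescence at 485 nm excitation, 525 nm emission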
The depositor's hits bear a star; nt = no result given.

SMILES | SIRT5 block | E-sel inducer | Statin myotox sup | rRNA inh HTS | FGF22 binding | FN deposition inh
CC(C)CC#Cc1ccc2c(c1)O[C@@H](CN(C)Cc1ccc3c(c1)OCO3)[C@@H](C)CN([C@@H](C)CO)S2(=O)=O | 14* | 2 | 10 | -3 | nt | 6
COc1ccc(NC(=O)c2cc3n(n2)C(C(F)(F)F)CC(c2ccc(OC)cc2)N3)cc1 (centres undefined) | nt | nt | -28 | nt | nt | 2
COC(=O)C[C@H]1CC[C@H]2[C@@H](COc3ccc(NS(=O)(=O)c4ccccc4Cl)cc3C(=O)N2C)O1 | 0 | 0 | nt | 2 | 0 | -21
CN1C(=O)c2cc(NC(=O)C3CCOCC3)ccc2OC[C@H]2O[C@@H](CC(=O)NCc3ccc4c(c3)OCO4)CC[C@H]21 | -2 | 0 | 2 | 4 | 0 | -2
CCCNC(=O)N[C@@H]1CC[C@H](CCn2cc(C3CCCCC3)nn2)O[C@@H]1CO | 17* | 0 | -2 | -1 | 0 | -8
O=C(N[C@H]1CC[C@@H](CCNS(=O)(=O)c2ccc(F)cc2)O[C@H]1CO)C1CCC1 | -5 | 0 | 5 | -1 | 0 | 2
COCC(=O)N1C[C@H](C)[C@@H](OC)CN(C)C(=O)c2cc(NC(=O)Nc3cccc(F)c3)ccc2OC[C@@H]1C | 3 | 0 | nt | -2 | 0 | 8
CCCC(=O)Nc1ccc2c(c1)C(=O)N(C)C[C@@H](OC)[C@H](C)CN(S(=O)(=O)c1cn(C)cn1)[C@@H](C)CO2 | -1 | 0 | -2 | 2 | 0 | 6
Cc1ccc(S(=O)(=O)Nc2ccc3c(c2)C(=O)N([C@@H](C)CO)C[C@@H](C)[C@H](CN(C)S(=O)(=O)c2ccccc2)OCCCC[C@H](C)O3)cc1 | 13 | 0 | nt | -2 | nt | 8
CCn1cc(C(=O)NCc2cccc(F)c2)c(=O)c2cc(F)c(N3CCN(C(=O)c4ccco4)CC3)cc21 | nt | nt | 79* | nt | nt | nt
COc1ccc(-c2cc(=O)[nH]c(=S)[nH]2)cc1 | nt | nt | 3 | 9 | 0 | 2
CC(CCCC(C)(C)O)NC(=O)c1ccc(OC2CCN(C(=O)C3CC3)CC2)cc1 (centres undefined) | -3 | 0 | nt | nt | 43* | -4
CCC(CC)NC(=O)Nc1ccccc1C(F)(F)F | 1 | 0 | nt | 5 | 0 | -2
C[C@H](CO)N1C[C@H](C)[C@@H](CN(C)C(=O)c2cccc(F)c2)Oc2ncc(-c3cncnc3)cc2C1=O | -6 | 0 | -12 | 0 | nt | nt
Cc1noc(C)c1S(=O)(=O)Nc1cccc2c1O[C@@H](CN(C)S(=O)(=O)c1ccc(F)cc1)[C@@H](C)CN([C@H](C)CO)C2=O | 0 | 0 | -56 | -1 | 0 | nt
Cc1cccc(NC(=O)c2cccc(N3C(=O)CCC3=O)c2)c1 | -5 | -1 | -7 | 2 | 0 | 9
C[C@@H]1CN([C@H](C)CO)C(=O)c2cc(C#Cc3ccccc3F)cnc2O[C@H]1CN(C)C(=O)C1CC1 | 1 | 1 | 10 | -1 | 0 | nt
Cc1ccc(N2C(=O)c3ccc(C(=O)Nc4cccnc4)cc3C2=O)c(C)c1 | nt | nt | 90* | nt | nt | -3
C/C(=N\NC(=O)c1cc(-c2ccc(C)s2)[nH]n1)c1ccco1 | 1 | 0 | nt | -35* | 1 | -3
Cc1ccsc1C(=O)C1CCCN(Cc2cn(C)nc2-c2ccccc2)C1 (centres undefined) | -3 | 14 | nt | 0 | 1 | 24
CCOC(=O)c1nc2c(ccc3ccccc32)cc1C | -7 | 0 | nt | -31* | 0 | -7
Oc1ccc(Cl)cc1CNCc1cccc2ccccc12 | -3 | 0 | -3 | -24* | 0 | 1
CC(=O)OC1CCC2C3CCC4=CC(=O)CCC4(C)C3CCC2(C)[C@]1(C)O (some centres undefined) | -3 | 0 | -5 | 1 | 0 | -6
CC(=O)N1c2ccc(S(=O)(=O)NCCC(=O)NCc3ccc(N(C)C)cc3)cc2CC1C (centres undefined) | 2 | nt | 92* | 2 | 0 | 9
C[C@@H]1CCCCO[C@@H](CN(C)C(=O)Nc2ccc(F)cc2)[C@@H](C)CN([C@@H](C)CO)C(=O)c2cc(NC(=O)NC3CCCCC3)ccc2O1 | nt | 1 | nt | 2 | nt | nt
SMILES | SIRT5 block | E-sel inducer | Statin myotox sup | rRNA inh HTS | FGF22 binding | FN deposition inh
CO[C@H]1CN(C)C(=O)c2cc(NC(=O)Nc3cccc(F)c3)ccc2OC[C@@H](C)N(C(=O)C2CC2)C[C@@H]1C | nt | 0 | -3 | -2 | nt | 14
CCOc1cc(C(=O)NCCOC)ccc1OC | nt | nt | 120* | nt | nt | nt
CO[C@H]1CN(C)C(=O)c2cc(NS(=O)(=O)c3ccc(F)cc3)ccc2OC[C@H](C)NC[C@@H]1C | 0 | 1 | -9 | -1 | 0 | -2
CCC(=O)Nc1cccc(-c2cc3ccccc3oc2=O)c1 | 28* | 0 | nt | nt | 0 | -9
Cc1ccc2nc(NC(=O)C3CCN(S(=O)(=O)c4cccs4)CC3)sc2c1 | nt | nt | 6 | nt | nt | -5
Cc1ccc(NS(=O)(=O)c2ccc(C(=O)NCC3CCCO3)cc2)cc1 (centres undefined) | -2 | 2 | nt | 2 | 44* | 14
Cc1noc(C)c1S(=O)(=O)Nc1ccc2c(c1)C(=O)N([C@H](C)CO)C[C@@H](C)[C@H](CN(C)Cc1ccncc1)O2 | 1 | 57* | nt | 0 | 0 | nt
O=C(O)CSc1nnnn1-c1ccccc1 | nt | nt | 2 | nt | nt | nt
O=C(CN1CCN(C(=O)c2ccco2)CC1)Nc1cc(C(F)(F)F)ccc1Cl | nt | nt | 104* | nt | nt | nt
COc1ccc(Br)cc1/C=N/NC(=O)c1ccco1 | -4 | 0 | -4 | 14 | 0 | -3
CC(C)(C)c1[nH]nc2c1C(c1ccoc1)C(C#N)=C(N)O2 (centres undefined) | nt | nt | 92* | nt | nt | nt
C[C@@H]1CN([C@H](C)CO)C(=O)Cc2cc(NS(=O)(=O)c3ccc(F)cc3)ccc2O[C@H]1CN(C)Cc1ccc(Cl)c(Cl)c1 | nt | 2 | 83* | -1 | nt | nt
COc1cccc(NC(=O)N[C@H]2C=C[C@H](CC(=O)NCc3ccncn3)O[C@@H]2CO)c1 | 1 | 0 | 0 | -2 | 1 | -11
O=C(CN1C(=O)c2ccccc2C1=O)Nc1cccc(S(=O)(=O)Nc2ccccc2Cl)c1 | 3 | 2 | nt | -26* | 0 | 15
CC(C(=O)NCC1CCCO1)n1cccc1C(=O)c1ccccc1 (centres undefined) | nt | nt | 107* | nt | nt | nt
C[C@H](CO)N1C[C@H](C)[C@@H](CN(C)S(=O)(=O)c2cn(C)cn2)Oc2cc(C3=CCCC3)ccc2S1(=O)=O | 2 | 1 | -30 | -1 | 0 | -14
C[C@H](CO)N1C[C@H](C)[C@@H](CN(C)C(=O)Nc2ccc(F)cc2)Oc2ncc(Br)cc2C1=O | -2 | 0 | 10 | 2 | 0 | -6
NS(=O)(=O)c1ccc(NC(=O)COC(=O)c2cnccn2)cc1 | 0 | 0 | 18 | nt | 43* | 10
O=C(CN1CCN(C(c2ccccc2)c2ccccc2)CC1)N1CCN(c2ccccc2)CC1 | -4 | 0 | nt | -38* | 0 | 10
C[C@@H]1CN([C@@H](C)CO)C(=O)c2cc(NS(C)(=O)=O)ccc2O[C@@H](C)CCCCO[C@@H]1CN(C)Cc1ccncc1 | -2 | 0 | -14 | 1 | 0 | nt
